Experimental data taken from ChEMBL document CHEMBL1148105, “Bioactive metabolites from a marine-derived strain of the fungus Emericella variecolor” (2002).
The source made the active and inactive calls. No cut-off for these calls is given here.

Assays:
UO-31 = test: Growth inhibition of human UO31 cells; assay type: functional
Summary of the method: (§1)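 Run in the NCI 60-cell-line screen under the standard NCI protocol. Cells were tested at concentrations up to 10^-4 M. Potency was expressed as GI50 (M), taken from the NCI mean-graph data.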

DU-145 = test: Growth inhibition of human DU145 cells; assay type: functional
Summary of the method: (§2)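 Tested in the NCI 60-cell-line screen using the standard NCI protocol, with concentrations up to 10^-4 M. Growth inhibition is reported as GI50 (M), taken from the NCI mean graphs.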

MCF7 = test: Growth inhibition of human MCF7 cells; assay type: functional; summary of the method: as §2
NCI/ADR-RES = test: Growth inhibition of human NCI/ADR-RES cells; assay type: functional; summary of the method: as §2
Bacillus subtilis = test: Antimicrobial activity against Bacillus subtilis at 100 ug/ml; assay type: functional, organism-based
Proteus sp. = test: Antimicrobial activity against Proteus sp. at 100 ug/ml; assay type: functional, organism-based
CCRF-CEM = test: Growth inhibition of human CCRF-CEM cells; assay type: functional; summary of the method: as §2
K562 = test: Growth inhibition of human K562 cells; assay type: functional; summary of the method: as §2
[1] = Growth inhibition of human RPMI8266 cells; assay type: functional; summary of the method: as §1
SR = test: Growth inhibition of human SR cells; assay type: functional; summary of the method: as §1
HOP-92 = test: Growth inhibition of human HOP92 cells; assay type: functional; summary of the method: as §2
NCI-H460 = test: Growth inhibition of human NCI-H460 cells; assay type: functional; summary of the method: as §2
HCC 2998 = test: Growth inhibition of human HCC2998 cells; assay type: functional; summary of the method: as §2
HCT-116 = test: Growth inhibition of human HCT116 cells; assay type: functional; summary of the method: as §2
KM12 = test: Growth inhibition of human KM12 cells; assay type: functional; summary of the method: as §2
SNB-75 = test: Growth inhibition of human SNB75 cells; assay type: functional; summary of the method: as §1
LOX IMVI = test: Growth inhibition of human LOXIMVI cells; assay type: functional; summary of the method: as §2
M14 = test: Growth inhibition of human M14 cells; assay type: functional; summary of the method: as §2
UACC-62 = test: Growth inhibition of human UACC62 cells; assay type: functional; summary of the method: as §1
IGROV-1 = test: Growth inhibition of human IGROV1 cells; assay type: functional; summary of the method: as §2
OVCAR-3 = test: Growth inhibition of human OVCAR-3 cells; assay type: functional; summary of the method: as §2
OVCAR-4 = test: Growth inhibition of human OVCAR4 cells; assay type: functional; summary of the method: as §2
OVCAR-8 = test: Growth inhibition of human OVCAR8 cells; assay type: functional; summary of the method: as §2
TK-10 = test: Growth inhibition of human TK10 cells; assay type: functional; summary of the method: as §1
[2] = read-out: pLC50 (the source's name) (converted)

COc1cccc(/C=C/[C@H]2O[C@@H](C)[C@H](O)[C@@H]2O)c1CO [VARITRIOL]
GI50 (UO-31): > 100 µM
CC50 (UO-31; [2]): > 100 µM
TGI (UO-31; read-out: pTGI): > 100 µM
GI50 (DU-145): 1.1 µM
CC50 (DU-145; [2]): > 100 µM
TGI (DU-145; read-out: pTGI (converted)): 2.4 µM
GI50 (MCF7): > 100 µM
CC50 (MCF7; [2]): > 100 µM
TGI (MCF7; read-out: pTGI): > 100 µM
GI50 (NCI/ADR-RES): > 100 µM
CC50 (NCI/ADR-RES; [2]): > 100 µM
TGI (NCI/ADR-RES; read-out: pTGI): > 100 µM
Activity (Bacillus subtilis): inactive
Activity (Proteus sp.): inactive
GI50 (CCRF-CEM): 25.7 µM
CC50 (CCRF-CEM; [2]): > 100 µM
TGI (CCRF-CEM; read-out: pTGI (converted)): 70.8 µM
GI50 (K562): > 100 µM
CC50 (K562; [2]): > 100 µM
TGI (K562; read-out: pTGI): > 100 µM
GI50 [1]: > 100 µM
CC50 [1, 2]: > 100 µM
TGI ([1]; read-out: pTGI): > 100 µM
GI50 (SR): > 100 µM
CC50 (SR; [2]): > 100 µM
TGI (SR; read-out: pTGI): > 100 µM
GI50 (HOP-92): > 100 µM
CC50 (HOP-92; [2]): > 100 µM
TGI (HOP-92; read-out: pTGI): > 100 µM
GI50 (NCI-H460): > 100 µM
CC50 (NCI-H460; [2]): > 100 µM
TGI (NCI-H460; read-out: pTGI): > 100 µM
GI50 (HCC 2998): > 100 µM
CC50 (HCC 2998; [2]): > 100 µM
TGI (HCC 2998; read-out: pTGI): > 100 µM
GI50 (HCT-116): > 100 µM
CC50 (HCT-116; [2]): > 100 µM
TGI (HCT-116; read-out: pTGI): > 100 µM
GI50 (KM12): > 100 µM
CC50 (KM12; [2]): > 100 µM
TGI (KM12; read-out: pTGI): > 100 µM
GI50 (SNB-75): 0.245 µM
CC50 (SNB-75; [2]): > 100 µM
TGI (SNB-75; read-out: pTGI (converted)): 1.02 µM
GI50 (LOX IMVI): > 100 µM
CC50 (LOX IMVI; [2]): > 100 µM
TGI (LOX IMVI; read-out: pTGI): > 100 µM
GI50 (M14): > 100 µM
CC50 (M14; [2]): > 100 µM
TGI (M14; read-out: pTGI): > 100 µM
GI50 (UACC-62): > 100 µM
CC50 (UACC-62; [2]): > 100 µM
TGI (UACC-62; read-out: pTGI): > 100 µM
GI50 (IGROV-1): > 100 µM
CC50 (IGROV-1; [2]): > 100 µM
TGI (IGROV-1; read-out: pTGI): > 100 µM
GI50 (OVCAR-3): > 100 µM
CC50 (OVCAR-3; [2]): > 100 µM
TGI (OVCAR-3; read-out: pTGI): > 100 µM
GI50 (OVCAR-4): > 100 µM
CC50 (OVCAR-4; [2]): > 100 µM
TGI (OVCAR-4; read-out: pTGI): > 100 µM
GI50 (OVCAR-8): > 100 µM
CC50 (OVCAR-8; [2]): > 100 µM
TGI (OVCAR-8; read-out: pTGI): > 100 µM
GI50 (TK-10): > 100 µM
CC50 (TK-10; [2]): > 100 µM
TGI (TK-10; read-out: pTGI): > 100 µM
